Values after ≈ are worked out from the molar mass of the structure shown.
Columns and labels:
[1] = Selectivity index, ratio of IC50 for african green monkey (Cercopithecus aethiops) Vero cells to IC50 for Plasmodium falciparum 3D7; type: toxicity, cell-based; conditions: read-out: Ratio IC50
Summary of the method: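 P. falciparum 3D7 was tested by SYBR Green I fluorescence at 0.5% parasitaemia: two-fold dilutions from 500 ng/mL (seven concentrations), duplicate wells, 72 h, then lysis buffer with dye. Vero cells (1 × 10⁴/well) got MTT after 72 h with compound. Each IC₅₀ came from non-linear regression dose–response curves; selectivity index is the Vero/3D7 ratio.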

Plasmodium falciparum = test: Antimalarial activity against chloroquine-sensitive Plasmodium falciparum 3D7 after 72 hrs by SYBR Green assay; conditions: 3D7, 72 h
Plasmodium yoelii [2] = test: Antiplasmodial activity as reduced parasitaemia against chloroquine-resistant Plasmodium yoelii N67 infected Swiss mice (Mus musculus) at 10 mg/kg/day peroral dose after 4 days; type: functional; parameters: scale not given: the % may be the effect or the level left; conditions: route oral
Summary of the method: (§1)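 Swiss mice inoculated on day 0 with 1×10⁶ P. yoelii N-67 parasitized RBC. […] Parasitaemia read from thin blood smears. Percent suppression calculated from the group mean against untreated infected controls.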

Plasmodium yoelii [3] = test: Antiplasmodial activity as reduced parasitaemia against chloroquine-resistant Plasmodium yoelii N67 infected Swiss mice (Mus musculus) at 10 mg/kg/day peroral dose over 10 days; type: functional; parameters: scale not given: the % may be the effect or the level left; conditions: route oral; summary of the method: as §1
Plasmodium yoelii [4] = test: Antiplasmodial activity as reduced parasitaemia against chloroquine-resistant Plasmodium yoelii N67 infected Swiss mice (Mus musculus) at 50 mg/kg/day after 4 days; type: functional; parameters: scale not given: the % may be the effect or the level left
Summary of the method: (§2)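 Swiss mice inoculated on day 0 with 1×10⁶ P. yoelii N-67 parasitized RBC. Groups of five received 50 mg/kg/day intraperitoneally, once daily on days 0–3, as aqueous suspensions with a few drops of Tween 80. Parasitaemia read from thin blood smears. Percent suppression calculated from the group mean against untreated infected controls.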

Plasmodium yoelii [5] = test: Antiplasmodial activity as reduced parasitaemia against chloroquine-resistant Plasmodium yoelii N67 infected Swiss mice (Mus musculus) at 50 mg/kg/day intraperitoneal dose after 10 days; type: functional; parameters: scale not given: the % may be the effect or the level left; summary of the method: as §2

Structure (SMILES)	selectivity ratio [1]	IC50 (Plasmodium falciparum) [µg/mL]	Activity (Plasmodium yoelii [2]) [%]	Activity (Plasmodium yoelii [3]) [%]	Activity (Plasmodium yoelii [4]) [%]	Activity (Plasmodium yoelii [5]) [%]
CCCC/N=C1\SC(=O)C(=O)N1CCCNc1ccnc2cc(Cl)ccc12	256	0.011 (≈ 0.0272 µM)	–	–	–	–
CCCCNC(=S)NCCCNc1ccnc2cc(Cl)ccc12	600	0.0118 (≈ 0.0337 µM)	–	–	–	–
O=C1C(=O)N(c2ccccc2Cl)C(=S)N1CCNc1ccnc2cc(Cl)ccc12	3.36	0.199 (≈ 0.448 µM)	–	–	–	–
O=C1C(=O)N(c2ccccc2Cl)C(=S)N1CCCNc1ccnc2cc(Cl)ccc12	122	0.0397 (≈ 0.0864 µM)	–	–	–	–
CCN(CC)CCCC(C)Nc1ccnc2cc(Cl)ccc12 (centres undefined) [CHLOROQUINE]	–	–	99.05	73.92	–	–
CCCC/N=C1\SC(=O)C(=O)N1CCNc1ccnc2cc(Cl)ccc12	480	0.0174 (≈ 0.0446 µM)	–	–	–	–
S=C(NCCNc1ccnc2cc(Cl)ccc12)Nc1ccccc1	997	0.00922 (≈ 0.0258 µM)	–	–	–	–
O=C1S/C(=N\c2ccccc2Cl)N(CCCNc2ccnc3cc(Cl)ccc23)C1=O	434	0.0175 (≈ 0.0381 µM)	–	–	–	–
CCCCN1C(=O)C(=O)N(CCNc2ccnc3cc(Cl)ccc23)C1=S	406	0.0331 (≈ 0.0846 µM)	–	–	–	–
O=C1S/C(=N\c2ccccc2)N(CCNc2ccnc3cc(Cl)ccc23)C1=O	605	0.0295 (≈ 0.0718 µM)	–	–	–	–
C=CC/N=C1\SC(=O)C(=O)N1CCNc1ccnc2cc(Cl)ccc12	603	0.0324 (≈ 0.0865 µM)	–	–	–	–
O=C1S/C(=N\c2ccccc2)N(CCCNc2ccnc3cc(Cl)ccc23)C1=O	637	0.011 (≈ 0.026 µM)	–	–	–	–
O=C1C(=O)N(c2ccccc2)C(=S)N1CCCNc1ccnc2cc(Cl)ccc12	65.5	0.151 (≈ 0.354 µM)	–	–	–	–
C=CC/N=C1\SC(=O)C(=O)N1CCCNc1ccnc2cc(Cl)ccc12	475	0.112 (≈ 0.287 µM)	–	–	–	–
C=CCNC(=S)NCCCNc1ccnc2cc(Cl)ccc12	582	0.042 (≈ 0.125 µM)	–	–	–	–
CCCCN1C(=O)C(=O)N(CCCNc2ccnc3cc(Cl)ccc23)C1=S	27.2	0.0697 (≈ 0.172 µM)	–	–	–	–
C=CCN1C(=O)C(=O)N(CCCNc2ccnc3cc(Cl)ccc23)C1=S	80.4	0.0548 (≈ 0.141 µM)	–	–	–	–
CCCCNC(=S)NCCNc1ccnc2cc(Cl)ccc12	750	0.00607 (≈ 0.018 µM)	–	–	99.27	50.5
S=C(NCCNc1ccnc2cc(Cl)ccc12)Nc1ccccc1Cl	332	0.0205 (≈ 0.0524 µM)	–	–	–	–
S=C(NCCCNc1ccnc2cc(Cl)ccc12)Nc1ccccc1	968	0.01 (≈ 0.027 µM)	–	–	–	–
O=C1C(=O)N(c2ccccc2)C(=S)N1CCNc1ccnc2cc(Cl)ccc12	118	0.119 (≈ 0.29 µM)	–	–	–	–
C=CCNC(=S)NCCNc1ccnc2cc(Cl)ccc12	668	0.0261 (≈ 0.0814 µM)	–	–	–	–
O=C1S/C(=N\c2ccccc2Cl)N(CCNc2ccnc3cc(Cl)ccc23)C1=O	543	0.0121 (≈ 0.0272 µM)	–	–	5.45	–
S=C(NCCCNc1ccnc2cc(Cl)ccc12)Nc1ccccc1Cl	1110	0.0102 (≈ 0.0251 µM)	–	–	16.82	–
C=CCN1C(=O)C(=O)N(CCNc2ccnc3cc(Cl)ccc23)C1=S	141	0.104 (≈ 0.278 µM)	–	–	–	–

Source: ChEMBL document CHEMBL1138607, “Synthesis of novel thiourea, thiazolidinedione and thioparabanic acid derivatives of 4-aminoquinoline as potent antimalarials” (Bioorg Med Chem Lett, 2009)
